# From ChEMBL document CHEMBL5357066, “Development of Novel Membrane Disrupting Lipoguanidine Compounds Sensitizing Gram-Negative Bacteria to Antibiotics” (ACS Med Chem Lett, 2024)
# Experiments:
# Klebsiella pneumoniae [1] = assay: Synergistic antibacterial activity against […] Klebsiella pneumoniae M6 assessed as rifampicin MIC at <=0.25 times MIC incubated for overnight by microbroth dilution checkerboard assay; assay type: functional
# In short: (§1)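 Checkerboard run under the MIC conditions (TSB, overnight, 37 °C). Antibiotic and lipoguanidine 2-fold series were combined on one plate before bacteria were added. Growth/no-growth was scored as for the MIC (<0.1 OD600). Single-agent MICs were measured on the same plates. Three independent repeats were done.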
# Klebsiella pneumoniae [2] = assay: Antibacterial activity against Klebsiella pneumoniae M6 assessed as bacterial growth inhibition incubated for overnight by microbroth dilution method
# Acinetobacter baumannii [3] = assay: Synergistic antibacterial activity against Acinetobacter baumannii ATCC 17978 assessed as fold change in rifampicin MIC at <=0.25 times MIC incubated for overnight by microbroth dilution checkerboard assay relative to rifampicin alone; assay type: functional
# In short: (§2)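 Checkerboard microdilution under MIC conditions (TSB, overnight, 37 °C). Two-fold series of each agent were combined on one plate before bacteria were added, and single-agent MICs were measured on the same plate. FIC = sum of combination MIC/alone MIC for each agent, taken from the most synergistic well. Three independent repeats, mean ± SD. ≤0.5 was taken as strong synergy and 0.5–<1 as weak.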
# Escherichia coli [4] = assay: Synergistic antibacterial activity against Escherichia coli NCTC 12923 assessed as rifampicin MIC at <=0.25 times MIC incubated for overnight by microbroth dilution checkerboard assay; assay type: functional; in short: as §2
# Acinetobacter baumannii [5] = assay: Synergistic antibacterial activity against Acinetobacter baumannii AYE assessed as rifampicin MIC at <=0.25 times MIC incubated for overnight by microbroth dilution checkerboard assay; assay type: functional; in short: as §2
# Enterococcus faecalis [6] = assay: Antibacterial activity against vancomycin resistant Enterococcus faecalis NCTC 12201 assessed as bacterial growth inhibition incubated for overnight by microbroth dilution method; assay type: functional
# In short: (§3)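 Microbroth dilution in Tryptic Soy Broth. DMSO stocks were diluted in TSB as 2-fold series. Overnight TSB cultures were back-diluted to OD 0.01 and mixed 1:1 with compound. Incubation was overnight at 37 °C. MIC is the lowest concentration with no visible growth (<0.1 OD600). DMSO at equivalent concentrations was checked.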
# Acinetobacter baumannii [7] = assay: Antibacterial activity against Acinetobacter baumannii ATCC 17978 assessed as bacterial growth inhibition incubated for overnight by microbroth dilution method; assay type: functional
# In short: (§4)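 Broth microdilution in Tryptic Soy Broth. DMSO stocks were diluted in TSB as 2-fold series. Overnight TSB cultures were back-diluted to OD 0.01 and mixed 1:1 with compound. Incubation was overnight at 37 °C. MIC was the lowest concentration without visible growth (<0.1 OD600). DMSO vehicle was checked at equivalent concentrations.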
# Pseudomonas aeruginosa [8] = assay: Antibacterial activity against Pseudomonas aeruginosa NCTC 13437 assessed as bacterial growth inhibition incubated for overnight by microbroth dilution method; assay type: functional; in short: as §4
# Staphylococcus aureus [9] = assay: Antibacterial activity against methicillin sensitive Staphylococcus aureus 1199B assessed as bacterial growth inhibition incubated for overnight by microbroth dilution method; assay type: functional; in short: as §3
# Acinetobacter baumannii [10] = assay: Synergistic antibacterial activity against Acinetobacter baumannii ATCC 17978 assessed as rifampicin MIC at <=0.25 times MIC incubated for overnight by microbroth dilution checkerboard assay; assay type: functional; in short: as §2
# Escherichia coli [11] = assay: Synergistic antibacterial activity against Escherichia coli NCTC 12923 assessed as fold change in rifampicin MIC at <=0.25 times MIC incubated for overnight by microbroth dilution checkerboard assay relative to rifampicin alone; assay type: functional; in short: as §2
# Klebsiella pneumoniae [12] = assay: Synergistic antibacterial activity against Klebsiella pneumoniae NCTC 13368 assessed as bacterial growth inhibition incubated for overnight in presence of PBMN by microbroth dilution method relative to control; assay type: functional
# In short: (§5)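 Adapted broth microdilution in TSB. The test compound was in a 2-fold dilution series, with PMBN added at a fixed 30 µg/mL. Bacteria at OD 0.02 were added, and plates were incubated overnight at 37 °C. Growth/no growth was read as for the MIC (<0.1 OD600).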
# Pseudomonas aeruginosa [13] = assay: Synergistic antibacterial activity against Pseudomonas aeruginosa PAO1 assessed as fold change in rifampicin MIC at <=0.25 times MIC incubated for overnight by microbroth dilution checkerboard assay relative to rifampicin alone; assay type: functional
# In short: (§6)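 Checkerboard microdilution in Tryptic Soy Broth, run like the MIC assay. Overnight TSB cultures were back-diluted to OD 0.01 and added 1:1 to the combined two-fold series of both agents, then incubated overnight at 37 °C. Growth/no-growth was called at <0.1 OD600. MICs alone were read on the same plates. FIC index came from the most synergistic well; three independent repeats, mean ± SD.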
# Staphylococcus aureus [14] = assay: Antibacterial activity against methicillin resistant Staphylococcus aureus USA 300 assessed as bacterial growth inhibition incubated for overnight by microbroth dilution method; assay type: functional; in short: as §3
# Pseudomonas aeruginosa [15] = assay: Synergistic antibacterial activity against Pseudomonas aeruginosa PAO1 assessed as bacterial growth inhibition incubated for overnight in presence of […] by microbroth dilution method relative to control; assay type: functional
# In short: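 Fixed-concentration combination MIC in TSB. The first agent was set in a two-fold dilution series (100 µL/well), then 50 µL/well of the second agent at a fixed concentration was added; PMBN was fixed at 30 µg/mL. Bacteria at OD 0.02 (50 µL) went into 150 µL of compounds, overnight at 37 °C. MIC was the lowest concentration without visible growth (<0.1 OD600).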
# Klebsiella pneumoniae [16] = assay: Synergistic antibacterial activity against Klebsiella pneumoniae M6 assessed as bacterial growth inhibition incubated for overnight in presence of PBMN by microbroth dilution method relative to control; assay type: functional; in short: as §5
# Escherichia coli [17] = assay: Antibacterial activity against Escherichia coli NCTC 12923 assessed as bacterial growth inhibition incubated for overnight by microbroth dilution method; assay type: functional; in short: as §4
# Acinetobacter baumannii [18] = assay: Synergistic antibacterial activity against Acinetobacter baumannii ATCC 17978 assessed as bacterial growth inhibition incubated for overnight in presence of PBMN by microbroth dilution method relative to control; assay type: functional; in short: as §5
# Pseudomonas aeruginosa [19] = assay: Synergistic antibacterial activity against Pseudomonas aeruginosa NCTC 13437 assessed as fold change in rifampicin MIC at <=0.25 times MIC incubated for overnight by microbroth dilution checkerboard assay relative to rifampicin alone; assay type: functional; in short: as §6
# Klebsiella pneumoniae [20] = assay: Synergistic antibacterial activity against Klebsiella pneumoniae NCTC 13368 assessed as fold change in rifampicin MIC at <=0.25 times MIC incubated for overnight by microbroth dilution checkerboard assay relative to rifampicin alone; assay type: functional; in short: as §1
# Enterococcus faecium = assay: Antibacterial activity against vancomycin resistant Enterococcus faecium NCTC 12204 assessed as bacterial growth inhibition incubated for overnight by microbroth dilution method; assay type: functional; in short: as §3
# Acinetobacter baumannii [21] = assay: Synergistic antibacterial activity against Acinetobacter baumannii AYE assessed as fold change in rifampicin MIC at <=0.25 times MIC incubated for overnight by microbroth dilution checkerboard assay relative to rifampicin alone; assay type: functional; in short: as §2
# Escherichia coli [22] = assay: Synergistic antibacterial activity against Escherichia coli NCTC 12923 assessed as bacterial growth inhibition incubated for overnight in presence of PBMN by microbroth dilution method relative to control; assay type: functional; in short: as §5
# Pseudomonas aeruginosa [23] = assay: Synergistic antibacterial activity against Pseudomonas aeruginosa NCTC 13437 assessed as rifampicin MIC at <=0.25 times MIC incubated for overnight by microbroth dilution checkerboard assay; assay type: functional; in short: as §6
# Staphylococcus aureus [24] = assay: Antibacterial activity against methicillin sensitive Staphylococcus aureus ATCC 9144 assessed as bacterial growth inhibition incubated for overnight by microbroth dilution method; assay type: functional; in short: as §3
# Enterococcus faecalis [25] = assay: Antibacterial activity against vancomycin sensitive Enterococcus faecalis NCTC 775 assessed as bacterial growth inhibition incubated for overnight by microbroth dilution method
# Pseudomonas aeruginosa [26] = assay: Antibacterial activity against Pseudomonas aeruginosa PAO1 assessed as bacterial growth inhibition incubated for overnight by microbroth dilution method; assay type: functional; in short: as §4
# Staphylococcus aureus [27] = assay: Antibacterial activity against methicillin resistant Staphylococcus aureus NCTC 13616 assessed as bacterial growth inhibition incubated for overnight by microbroth dilution method; assay type: functional; in short: as §3
# Acinetobacter baumannii [28] = assay: Synergistic antibacterial activity against Acinetobacter baumannii AYE assessed as bacterial growth inhibition incubated for overnight in presence of PBMN by microbroth dilution method relative to control; assay type: functional; in short: as §5
# Pseudomonas aeruginosa [29] = assay: Synergistic antibacterial activity against Pseudomonas aeruginosa PAO1 assessed as rifampicin MIC at <=0.25 times MIC incubated for overnight by microbroth dilution checkerboard assay; assay type: functional; in short: as §6
# Klebsiella pneumoniae [30] = assay: Antibacterial activity against ESBL Klebsiella pneumoniae NCTC 13368 assessed as bacterial growth inhibition incubated for overnight by microbroth dilution method
# Acinetobacter baumannii [31] = assay: Antibacterial activity against Acinetobacter baumannii AYE assessed as bacterial growth inhibition incubated for overnight by microbroth dilution method; assay type: functional; in short: as §4
# Klebsiella pneumoniae [32] = assay: Synergistic antibacterial activity against Klebsiella pneumoniae NCTC 13368 assessed as rifampicin MIC at <=0.25 times MIC incubated for overnight by microbroth dilution checkerboard assay; assay type: functional; in short: as §2
# Pseudomonas aeruginosa [33] = assay: Synergistic antibacterial activity against Pseudomonas aeruginosa NCTC 13437 assessed as bacterial growth inhibition incubated for overnight in presence of PBMN by microbroth dilution method relative to control; assay type: functional; in short: as §5
smiles,measurement,setting,value
CCCCCCCCCCCCCCCCCCNC(=N)NCCCCN,MIC,Klebsiella pneumoniae [1],16 µg/mL
same,MIC,Klebsiella pneumoniae [2],> 128 µg/mL
same,fold change (FC),Acinetobacter baumannii [3],>=4
same,MIC,Escherichia coli [4],4 µg/mL
same,MIC,Acinetobacter baumannii [5],2 µg/mL
same,MIC,Enterococcus faecalis [6],2 µg/mL
same,MIC,Acinetobacter baumannii [7],16 µg/mL
same,MIC,Pseudomonas aeruginosa [8],> 128 µg/mL
same,MIC,Staphylococcus aureus [9],4 µg/mL
same,MIC,Acinetobacter baumannii [10],≤ 0.125 µg/mL
same,fold change (FC),Escherichia coli [11],0
same,inhibition (INH),Klebsiella pneumoniae [12],<20%
same,fold change (FC),Pseudomonas aeruginosa [13],0
same,MIC,Staphylococcus aureus [14],2 µg/mL
same,inhibition (INH),Pseudomonas aeruginosa [15],<20%
same,inhibition (INH),Klebsiella pneumoniae [16],<20%
same,MIC,Escherichia coli [17],> 128 µg/mL
same,inhibition (INH),Acinetobacter baumannii [18],<20%
same,fold change (FC),Pseudomonas aeruginosa [19],0
same,fold change (FC),Klebsiella pneumoniae [20],0
same,MIC,Enterococcus faecium,2 µg/mL
same,fold change (FC),Acinetobacter baumannii [21],>=4
same,inhibition (INH),Escherichia coli [22],<20%
same,MIC,Pseudomonas aeruginosa [23],32 µg/mL
same,MIC,Staphylococcus aureus [24],8 µg/mL
same,MIC,Enterococcus faecalis [25],2 µg/mL
same,MIC,Pseudomonas aeruginosa [26],> 128 µg/mL
same,MIC,Staphylococcus aureus [27],4 µg/mL
same,inhibition (INH),Acinetobacter baumannii [28],<20%
same,MIC,Pseudomonas aeruginosa [29],16 µg/mL
same,MIC,Klebsiella pneumoniae [30],> 128 µg/mL
same,MIC,Acinetobacter baumannii [31],128 µg/mL
same,MIC,Klebsiella pneumoniae [32],16 µg/mL
same,inhibition (INH),Pseudomonas aeruginosa [33],<20%
